ChEMBL document CHEMBL1132551, “Selective inhibitors of glial GABA uptake: synthesis, absolute stereochemistry, and pharmacology of the enantiomers of 3-hydroxy-4-amino-4,5,6,7-tetrahydro-1,2-benzisoxazole (exo-THPO) and analogues” (J Med Chem, 1999)

Key:
[1] = organism: Rattus norvegicus; assay: Inhibition of GABA uptake into crude synaptosomes prepared from adult rat brain; type: functional
Procedure, shortened: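 Crude synaptosomes from adult rat brain were preincubated with inhibitor for 10 min at 20 °C. Uptake was then run at 0.05 μM GABA.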

[2] = organism: Mus musculus; assay: Effect on neuronal GABA(1 uM) uptake was measured using neurons cultured from cerebral cortices of 15-day-old mouse embryos.; type: functional, organism-based
[3] = organism: Mus musculus; assay: Effect on glial GABA(1 uM) uptake was measured using astrocytes cultured from cerebral cortices of new born mice.; type: functional, organism-based
[4] = Hydrolysis was studied in 0.02 M aqueous phosphate buffer (pH 7.4) at 37 degree celsius; stable; type: ADME
Procedure, shortened: (§1)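 Prodrug stock in MeCN–H2O was added to prewarmed buffer, giving (2–3) × 10^-5 M final. Tubes were held at 37 ± 0.2 °C and sampled over time for RP-HPLC at 220 nm, quantified by peak area against standards. Pseudo-first-order rate constants came from slopes of log residual prodrug versus time, expressed as t1/2.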

[5] = The apparent partition coefficient(D) in n-octanol-0.05 M phosphate buffer (pH 7.4) at 21 degree celsius.; type: physicochemical
Procedure, shortened: (§2)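 Organic and aqueous phases were mutually saturated at 21 °C. Compound was dissolved in the aqueous buffer at (2–3) × 10^-5 M and shaken 10–15 min to equilibrium. Phases were separated by centrifugation for 3–5 min. Aqueous concentration before and after distribution was measured by HPLC, and D was reported as log D.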

[6] = Hydrolysis was studied in 0.02 M phosphate buffer containing 80% human plasma (pH 7.4) at 37 degree celsius; stable; type: ADME, cell-free
Procedure, shortened: (§3)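 Initial compound concentration was (2–3) × 10^-5 M, held at 37 °C. Samples taken over time were deproteinized with EtOH and centrifuged 3–5 min. Supernatant was analyzed by RP-HPLC at 220 nm; half-life was derived from residual compound over time.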

[7] = The apparent partition coefficient(D) in cyclohexane-0.05 M phosphate buffer (pH 7.4) at 21 degree celsius.; type: physicochemical; procedure, shortened: as §2
[8] = Hydrolysis was studied in 0.02 M phosphate buffer containing 80% human plasma (pH 7.4) at 37 degree celsius.; type: ADME, cell-free; procedure, shortened: as §3
[9] = Hydrolysis was studied in 0.02 M aqueous phosphate buffer (pH 7.4) at 37 degree celsius.; type: ADME; procedure, shortened: as §1

SMILES	IC50 [1] [µM]	IC50 [3] [µM]	IC50 [2] [µM]	further results
Oc1noc2c1C(N1CCCC1)CCC2 (stereo not drawn)	201	> 500	> 1000	
CNC1CCCc2snc(O)c21 (stereo not drawn)	242	> 500	> 1000	
Oc1noc2c1CNCC2	162	268	530	
CC(=O)OCCNC1CCCc2onc(O)c21 (stereo not drawn)	125	> 500	> 1000	
CNC1CCCc2on(COC(=O)C(C)(C)C)c(=O)c21 (stereo not drawn)				logD [7]: -1.4; logD [5]: 0.05; half-life [8]: 0.117 h; half-life [9]: 267 h
CNC1CCCc2onc(OCOC(=O)C(C)(C)C)c21 (stereo not drawn)				logD [7]: -0.17; logD [5]: 0.65; half-life [8]: 0.25 h; half-life [9]: 75 h
NC1CCCc2snc(O)c21 (stereo not drawn)	290	> 500	> 1000	
O=C(O)[C@@H]1CCCNC1 [(R)-NIPECOTIC ACID]	5	16	12	
O=C(O)C1=CCCNC1 [GUVACINE]	12	29	32	

Now from value to compound, other results behind:

IC50 [1] [µM]	IC50 [3] [µM]	SMILES	IC50 [2] [µM]	further results
291	> 500	CN(C)C1CCCc2onc(O)c21 (stereo not drawn)	> 1000	
173	> 500	OCCNC1CCCc2onc(O)c21 (stereo not drawn)	> 1000	
63	28	CNC1CCCc2onc(O)c21 (stereo not drawn)	423	T1/2 [4]: stable; logD [5]: -2.3; T1/2 [6]: stable
118	281	N[C@@H]1CCCc2onc(O)c21	681	
181	208	NC1CCCc2onc(O)c21 (stereo not drawn)	883	
105	278	CCNC1CCCc2onc(O)c21 (stereo not drawn)	391	
> 300		CN[C@H]1CCCc2onc(O)c21		
> 300		N[C@H]1CCCc2onc(O)c21		
39	60	CN[C@@H]1CCCc2onc(O)c21	510	
98	> 500	C=CCNC1CCCc2onc(O)c21 (stereo not drawn)	> 1000	
